Sampled rows, rich in hits. Any-hit rate of the full collection: about 2.3%.
PRMT1 inh: PRMT1 (human) inhibition, primary screen. recombinant PRMT1, activity-based probe fluorescence polarization. Q99873. inhibition, % at 2.79 µM. 1.3% of 370,000 active;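 active means inhibition above about 21% made by adding two undisclosed values, limit read from the data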
RBBP9 inh: blocks human serine hydrolase RBBP9; O75884; recombinant RBBP9, FP-Rh probe fluorescence polarization; inhibition, % at 7.94 µM; 0.2% of 220,000 active; AID 1515;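 active means inhibition above the campaign mean of all tested compounds plus 3 SD, cut at about 14% in these data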
Target sequence (O75884 whole entry, looked up): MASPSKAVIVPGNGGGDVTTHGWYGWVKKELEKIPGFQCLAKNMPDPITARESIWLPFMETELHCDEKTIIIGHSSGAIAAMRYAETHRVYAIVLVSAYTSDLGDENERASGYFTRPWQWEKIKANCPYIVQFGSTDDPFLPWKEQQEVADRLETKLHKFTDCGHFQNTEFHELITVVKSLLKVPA
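Test system: recombinant human RBBP9. Quantity: 2.5 µM RBBP9 dispensing solution, before mixing. Detection: FP readout at 525/598 nm. Reagent: Serine-hydrolase probe FP-Rh, 375 nM pre-mixing. Measure: % inhibition. Control set: DMSO-treated enzyme wells and wells lacking RBBP9. Buffer or medium: Tris-NaCl-Pluronic buffer, pH 8.0. Times: preincubation 30 min plus labeling 45 min at 25 °C.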
PAD4 FP inh: PAD4 (human) enzyme inhibition; AID 485272; 0.41% of 330,000 active; inhibition, % at 6.36 µM; recombinant PAD4, RCA probe fluorescence polarization;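 active means percent inhibition above a cutoff equal to the mean of all tested compounds plus 3 SD, cut at about 15% in these data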
PME-1 primary: PME-1 (human) inhibition; Q9Y570; recombinant PME-1, FP-Rh probe fluorescence polarization; inhibition, % at 5.9 µM; 0.53% of 320,000 active; AID 2130;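 active means inhibition above the campaign mean of all compounds plus 3 SD, cut at about 26% in these data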;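 further: competitive labeling of PME-1 active site by serine hydrolase directed probe; inhibitors block probe labeling so polarization falls and inhibition rises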
Fam108B counter: counter-screen for RBBP9 inhibitors: inhibitors of mouse Fam108B; inhibition, % at 9.51 µM; recombinant Fam108B, FP-Rh probe fluorescence polarization; AID 1947; 0.33% of 300,000 active;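 active means inhibition above the screen mean inhibition plus 3 SD, computed separately per campaign, cut at about 18% in these data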;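 further: inhibitors lower polarization as less probe binds the enzyme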
GSTO1 counter: counter-screen for RBBP9 inhibitors: inhibitors of human GSTO1 | P78417 | recombinant GSTO1, activity-based probe fluorescence polarization | inhibition, % at 5.96 µM | 1.1% of 300,000 active | AID 1974;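 active means inhibition above the campaign mean inhibition plus 3 SD, cut at about 35% in these data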
Target sequence (P78417 whole entry, looked up): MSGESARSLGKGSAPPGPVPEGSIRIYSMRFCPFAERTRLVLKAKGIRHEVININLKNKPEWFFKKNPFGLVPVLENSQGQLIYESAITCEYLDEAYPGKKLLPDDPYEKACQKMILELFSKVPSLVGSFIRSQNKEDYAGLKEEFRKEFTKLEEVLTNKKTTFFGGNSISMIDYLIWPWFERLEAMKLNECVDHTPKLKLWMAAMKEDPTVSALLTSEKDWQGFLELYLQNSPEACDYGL
PRMT1 inh conf: PRMT1 (human) inhibition, FP confirmation; recombinant His-PRMT1, activity-based probe fluorescence polarization; 42% of 3,300 active; shares compounds with PRMT1 inh; AID 687036; inhibition, % at 2.79 µM;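 active means mean inhibition across replicates above the hit cutoff derived for the earlier primary screen, cut at about 22% in these data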
Numbers stand for hits; i = inactive; nt = no result given.

SMILES | PRMT1 inh | RBBP9 inh | PAD4 FP inh | PME-1 primary | Fam108B counter | GSTO1 counter | PRMT1 inh conf
Cc1nn(C)c(Oc2cccc(Cl)c2)c1C=O | i | i | i | i | i | i | nt
CN(CCC(=O)Nc1ccc(Br)cc1)Cc1ccccc1 | nt | i | i | i | i | i | nt
COC(=O)CNC(=O)Cc1c(C)n(C(=O)c2ccc(Cl)cc2)c2ccc(OC)cc12 | i | nt | i | i | i | i | nt
Cc1[nH]c2ccccc2c1-c1nc(N)sc1C | i | nt | i | i | i | i | nt
COC(=O)[C@@]1(C)[C@H]2C(=O)N(Cc3ccccc3)C(=O)[C@H]2[C@H]2CN=C(SCc3ccccc3)N21 | i | nt | i | nt | nt | nt | nt
COc1ccccc1NC(CC(=O)c1ccccc1)C(=O)OCC(=O)c1ccc(F)cc1 (stereo not drawn) | 35.3 | i | i | i | i | i | i
O=C(O)c1cc(N/N=C/c2ccc(-c3ccc(F)cc3)o2)ccc1Cl | 34 | nt | i | i | i | i | i
c1coc(C2Nc3ccccc3-c3nc4ccccc4n32)c1 (stereo not drawn) | 44.8 | i | i | i | i | i | i
CC(C)n1c(CNC(=O)c2ccccc2F)nnc1SCC(=O)NC1CCCCC1 | 33 | nt | nt | nt | nt | nt | i
CC(=O)[C@@]1(O)Cc2c(O)c3c(c(O)c2[C@H](O[C@H]2C[C@H](N)[C@H](O)[C@H](C)O2)C1)C(=O)c1ccccc1C3=O | 169.5 | nt | nt | nt | nt | nt | 153.1
O=c1[nH]c2ccccc2c(O)c1SCCO | i | i | i | i | i | i | nt
CC1Cc2ccccc2N1c1ncnc2nc[nH]c12 (stereo not drawn) | nt | i | i | i | i | i | nt
COCCn1c(=N)c(C(=O)NCCc2ccc(OC)cc2)cc2c(=O)n3cccc(C)c3nc21 | i | i | i | i | i | i | nt
COc1ccc(OC)c(/C=N/NC(=O)c2cc(-c3ccc(C)o3)nc3ccccc23)c1 | 29.6 | i | i | i | i | i | i
O=C(CC(Nc1cccc(Cl)c1Cl)C(=O)O)c1ccccc1 (stereo not drawn) | 29.2 | i | i | i | i | i | i
O=S(=O)(NCc1ccccc1)c1cccc(S(=O)(=O)N2CCOCC2)c1 | i | i | i | i | i | i | nt
Cc1cc(C(=O)N/N=C/c2cccnc2)c(C)o1 | i | i | i | i | i | i | nt
N#C/C(=C\c1cn(Cc2ccccc2C#N)c2ccccc12)C(=O)NCc1cccs1 | i | i | i | i | i | i | nt
N#CCC[C@H]1CC[C@]2(CCCN(C(=O)c3ccno3)C2)O1 | i | nt | nt | nt | nt | nt | nt
Cc1ccc(NC(=O)c2cc(-c3ccc(C)o3)nc3ccccc23)cc1 | 49.0 | i | i | i | i | i | 25.1
CCOC(=O)C1CCN(C2CC(=O)N(c3ccc(OCC)cc3)C2=O)CC1 (stereo not drawn) | 45 | i | i | i | i | i | i
Cc1ccc(S(=O)(=O)N2C[C@H]3C(=O)C[C@@H](c4cccc(C)c4)N(S(=O)(=O)c4ccc(C)cc4)[C@H]3C[C@H]2c2ccccc2)cc1 | i | nt | nt | nt | nt | nt | nt
COc1ccc(-c2csc(=Nc3ccccc3)n2CCO)cc1 | 59 | i | i | i | i | i | i
COCCNC(=O)C1Nc2ccc(OC(F)(F)F)cc2C2C=CCC12 (stereo not drawn) | 26 | nt | i | i | i | i | i
CC1CCN(C(=O)CSc2nnc3ccccn23)CC1 | i | nt | i | nt | nt | nt | nt
SMILES | PRMT1 inh | RBBP9 inh | PAD4 FP inh | PME-1 primary | Fam108B counter | GSTO1 counter | PRMT1 inh conf
O=C(O)c1cccc(-n2cccc2/C=C\[N+](=O)[O-])c1 | 36.0 | i | i | i | i | i | i
Cc1ccc(S(=O)c2ccc([N+](=O)[O-])c3nonc23)cc1 (stereo not drawn) | 57.8 | nt | nt | nt | nt | nt | 106.2
Cc1cc(C(=O)CSc2nc3ccccc3o2)c(C)n1C1CC1 | i | i | i | i | i | i | nt
COc1cccc(C(c2nnnn2CCc2ccccc2)N2CCN(c3ccccc3)CC2)c1OC (stereo not drawn) | i | i | i | i | i | i | nt
CC(C)(C)c1ccc(OCCCNC2CCCC2)cc1 | i | i | i | i | i | i | nt
O=C(O)c1cc(O)c2c(c1)[C@H]([C@H]1c3cc(C(=O)O)cc(O)c3C(=O)c3c(O[C@@H]4O[C@H](CO)[C@@H](O)[C@H](O)[C@H]4O)cccc31)c1cccc(OC3O[C@H](CO)[C@@H](O)[C@H](O)[C@H]3O)c1C2=O (stereo partly drawn) | 37 | nt | i | 71 | 97 | 72 | i
O=C(O)c1ccccc1-c1c2cc(I)c(=O)c(I)c-2oc2c(I)c(O)c(I)cc12 | 83 | nt | i | i | i | i | 75
O=C1C=CC(=O)N1CCCCCCN1C(=O)C=CC1=O | 93.2 | i | i | i | i | i | 90.1
COc1ccc(C2NN=C(c3ccc(C)cc3)S2)cc1 (stereo not drawn) | i | nt | i | i | i | i | nt
COC(=O)CNC(=O)C1Nc2ccc(OC(F)(F)F)cc2C2C=CCC12 (stereo not drawn) | 37 | nt | i | i | i | i | i
CN(C)C(CNC(=O)c1cccc(S(=O)(=O)Nc2ccc(SC(F)F)cc2)c1)c1ccccc1 (stereo not drawn) | 44.4 | nt | nt | nt | nt | nt | 62.3
COC(=O)c1[nH]c(=O)c2ccccc2c1OCc1ccccc1 | i | i | i | i | i | i | nt
CCc1cccc2c1NC1(CCCC1)CC2C (stereo not drawn) | i | i | i | i | i | i | nt
CCN1C(=O)[C@H]2[C@H]3CN=C(SCC(=O)c4ccccc4)N3[C@@](C)(C(=O)OC)[C@H]2C1=O | 83 | nt | i | nt | nt | nt | 73
Cc1cc(C(=O)O)ccc1-n1c(C)cc(C=C2C(=O)c3ccccc3C2=O)c1C | i | i | i | i | i | i | nt
COc1ccc(CC(=O)Nc2ncc([N+](=O)[O-])s2)cc1OC | 46.6 | i | i | i | i | i | i
CCN(CC)S(=O)(=O)c1ccc(OCC(=O)NCc2ccco2)cc1 | i | i | i | i | i | i | nt
CC(=O)Nc1ccc(S(=O)(=O)NNc2ccc([N+](=O)[O-])cc2)cc1 | 32 | nt | i | i | i | i | i
NC(=O)C1(N2CCCCC2)CCN(C(=S)Nc2ccc(S(N)(=O)=O)cc2)CC1 | 27 | i | i | i | i | i | 36
Cc1ccc2[nH]c(=O)c(CN(c3cccc(C)c3C)S(=O)(=O)c3ccccc3)cc2c1 | nt | nt | i | i | i | i | nt
COc1ccc(N(C(=O)C(C)C)S(=O)(=O)c2cccc([N+](=O)[O-])c2)cc1 | i | i | i | i | i | i | nt
CC(=O)N1c2c(cc(Br)cc2S(=O)(=O)N2CCOCC2)CC1C (stereo not drawn) | i | i | i | i | i | i | nt
NC(c1ccccc1)c1csc(NC(=O)NCCc2ccccc2)n1 (stereo not drawn) | i | nt | nt | nt | nt | nt | nt
O=C1CC(N2CCOCC2)C(=O)N1c1ccccc1Cl (stereo not drawn) | 26 | i | i | i | i | i | i
CCOc1ccc(N2C(=O)CC(NC3CCN(C(=O)c4ccc(F)cc4)CC3)C2=O)cc1 (stereo not drawn) | 53.0 | nt | i | i | i | i | i
Cc1noc(/C=C/c2ccco2)c1S(=O)(=O)N1CCC(C(=O)N2c3ccccc3CC2C)CC1 (stereo not drawn) | i | i | i | i | i | i | nt
COc1ccc(CCNC(=O)CSc2nc3[nH]c(=O)cc(O)c3s2)cc1 | 28.7 | nt | i | i | nt | nt | i
COc1ccccc1NC(=O)CCCCCN1C(=O)c2cccc([N+](=O)[O-])c2C1=O | i | nt | i | i | i | i | nt
O=C(NNC1CC(=O)N(c2ccc3c(c2)OCCO3)C1=O)c1ccc(Cl)cc1 (stereo not drawn) | 56.1 | i | i | i | i | i | i
Oc1ccc(Cl)cc1/C=N/c1nccs1 | i | i | i | i | i | i | nt

Screens (PubChem BioAssay)
